# AHR act – human AHR activation | P35869 | AHR-responsive luciferase reporter cells, luminescence | activation, % at 5 µM | hit rate 2.5% among 320,000 | AID 2796; in the data active means activation above about 47%;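 further: 0% = vehicle wells and 100% = reference agonist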
# APOBEC3A inh – blocks human APOBEC3A ssDNA deamination; recombinant A3A, FAM/TAMRA ssDNA deamination fluorescence; inhibition, % at 20 µM; hit rate 0.41% among 330,000; AID 493011;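 active means at least 40% inhibition at 20 µM here, with at most 30% in a related deaminase screen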;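 further: plate controls were A3A with DMSO for no effect and wells lacking A3A enzyme for full effect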
# Target sequence (P31941 whole entry, looked up): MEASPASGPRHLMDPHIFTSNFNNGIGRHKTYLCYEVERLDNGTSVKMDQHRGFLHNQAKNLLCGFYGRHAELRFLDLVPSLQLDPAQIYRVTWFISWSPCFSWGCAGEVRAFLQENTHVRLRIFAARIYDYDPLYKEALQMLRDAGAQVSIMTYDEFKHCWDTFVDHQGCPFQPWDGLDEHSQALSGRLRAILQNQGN
# Arrestin-AP2 inh – inhibitors of human beta-arrestin and AP2 interaction; FITC-arrestin peptide / GST-AP2 beads, flow cytometry; AP2 beta2 appendage carries R879A mutation; inhibition, % at 10 µM; hit rate 0.31% among 340,000;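 active means inhibition above a set limit, near 3 SD of compounds lacking own fluorescence, cut at about 54% in these data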;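 further: plate controls were DMSO wells for no effect and 5 µM unlabelled arrestin peptide for full effect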
#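 System: GST-AP2 R879A glutathione beads; medium: PBS, Tween 20 0.05%, BSA 0.1%; reagent: fluorescein-tagged arrestin peptide at 50 nM final; schedule: pre-incubation 12 min, peptide binding 1 h, room temperature; detection: flow cytometry, FL1 (488/535 nm); read-out: inhibition as reduced fluorescein signal on beads, percent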
# UCH37 inh – blocks the human deubiquitinase UCH37 | purified proteasome/UCH37, Ub-AMC cleavage fluorescence | Q9Y5K5 | hit rate 0.33% among 330,000 | inhibition, % (no concentration beside the values);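 active means mean inhibition over replicate wells above about 20%, limit read from the data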;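 further: 0% = compound-free wells with enzyme and 100% = wells lacking proteasome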
#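 System: Proteasome-associated human UCH37 deubiquitinase; Input: 0.15 nM proteasome in added enzyme buffer; Also added: Ub-AMC substrate from 1 µM stock; Incubation: 30 min compound-proteasome preincubation then 25 min substrate reaction, room temperature; Detection: fluorescence, ex 355 nm, em 460 nm; Read-out: % inhibition of Ub-AMC cleavage fluorescence; Benchmarks: no-proteasome and no-compound wells.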
# A3G deaminase – APOBEC3G (human) deaminase inhibition; recombinant A3G, ssDNA deamination FAM/TAMRA fluorescence; hit rate 0.28% among 330,000; Q9HC16; inhibition, % at 20 µM;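 active means inhibition of at least 40% at 20 µM, with no more than 30% in the related APOBEC3A deaminase screen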;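 further: plate controls were DMSO wells with A3G for no effect and wells lacking A3G enzyme for full effect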
# Target sequence (Q9HC16 whole entry, looked up): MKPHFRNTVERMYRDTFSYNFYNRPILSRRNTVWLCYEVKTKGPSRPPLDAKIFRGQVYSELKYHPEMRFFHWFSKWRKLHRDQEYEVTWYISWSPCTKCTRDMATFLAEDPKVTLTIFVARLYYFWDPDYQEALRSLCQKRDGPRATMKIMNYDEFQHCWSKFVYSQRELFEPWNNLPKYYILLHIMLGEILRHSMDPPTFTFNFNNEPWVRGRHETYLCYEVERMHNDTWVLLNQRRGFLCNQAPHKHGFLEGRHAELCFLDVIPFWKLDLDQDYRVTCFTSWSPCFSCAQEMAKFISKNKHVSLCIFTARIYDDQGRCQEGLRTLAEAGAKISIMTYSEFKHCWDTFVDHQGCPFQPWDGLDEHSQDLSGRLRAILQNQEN
# PolyA inh – blocks polyadenylation in yeast reporter cells; hit rate 0.02% among 300,000; activity score, % at 12 µM; S. cerevisiae SKY197-pL101 polyadenylation reporter, beta-gal luminescence; efflux-impaired pdr1/pdr3 knockout yeast; score 100 = 6 SD above DMSO;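 active means lowest replicate activity score at least 50, where 100 means six control SD above control mean; inconclusive means lowest score under 50 but half or more replicates reach 50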;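 further: yeast exposed to compound for 9 h at 30 °C; higher score means more reporter readthrough which indicates perturbed polyadenylation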
# A3A conf – confirmation of human APOBEC3A DNA deaminase inhibitors; shares compounds with APOBEC3A inh; recombinant A3A, ssDNA deaminase UDG fluorescence assay; inhibition, % at 20 µM; hit rate 63% among 1,400; AID 493151;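 active means inhibition reaching a set limit, 80% of the first screen's cutoff, at 20 µM in any replicate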;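 further: plate controls were DMSO wells with A3A for no effect and wells lacking A3A enzyme for full effect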
# UDG A3A counter – inhibits UDG, flagging false APOBEC3A inhibitors; AID 504714; UDG counterscreen, FAM/TAMRA uracil oligo fluorescence; 1,000 tested, under 10 active; inhibition, % at 20 µM; shares compounds with APOBEC3A inh; call rule not given here
# A3G conf – APOBEC3G (human) deaminase inhibition, confirmed; recombinant A3G ssDNA deaminase, UDG/FAM-TAMRA fluorescence; inhibition, % at 20 µM; hit rate 72% among 890; shares compounds with A3G deaminase;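 active means inhibition reaching a set limit in any replicate at 20 µM, the limit being 80% of the first screen's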
# UDG ctr A3G – inhibits E. coli UDG, flagging false APOBEC3G inhibitors; shares compounds with A3G deaminase; UDG counterscreen, FAM/TAMRA oligo fluorescence; inhibition, % at 20 µM; 710 tested, under 10 active;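 active means compounds giving 40% or more inhibition at 20 µM in any one of the three replicates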;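 further: plate controls were DMSO wells with UDG and oligo for no effect and DMSO wells lacking both for full effect; inhibitors lower the FAM signal released by uracil excision and alkaline cleavage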
# Target sequence (P12295 whole entry, looked up): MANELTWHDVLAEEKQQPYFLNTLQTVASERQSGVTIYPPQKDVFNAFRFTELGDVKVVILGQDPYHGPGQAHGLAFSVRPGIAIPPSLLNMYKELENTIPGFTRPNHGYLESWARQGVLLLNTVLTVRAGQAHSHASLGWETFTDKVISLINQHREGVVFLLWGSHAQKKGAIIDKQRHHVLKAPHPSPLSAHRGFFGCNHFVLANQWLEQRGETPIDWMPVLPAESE
# Arr-AP2 CP1 – inhibitors of human beta-arrestin and AP2 interaction. shares compounds with Arrestin-AP2 inh. GST-AP2 beads, FITC arrestin peptide binding, flow cytometry; GST-fused beta2-adaptin appendage, R879A mutant. inhibition, % at 10 µM. hit rate 2% among 1,300;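 active means inhibition above a set limit, roughly 3 SD of non-fluorescent compound noise, cut at about 38% in these data; inactive means inhibition at or below that limit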;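 further: loss of bead fluorescence from 50 nM FITC arrestin peptide bound to appendage; 0% = negative control wells and 100% = excess unlabelled arrestin peptide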
# GST GSH counter – disrupts GST binding to glutathione beads, arrestin-AP2 artifact; hit rate 2% among 1,300; inhibition, % at 10 µM; GST-fluorescein binding to GSH beads, fluorescence, counter-screen; shares compounds with Arrestin-AP2 inh;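 active means inhibition above 50%, about 3 SD of the inhibition seen with non-fluorescent compounds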;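 further: fluorescein maleimide labelled GST captured on 4 micron glutathione beads; higher means more loss of bead fluorescence from quenching or blocked binding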
# UCH37 reconfirm – UCH37 Ub-AMC cleavage inhibition, confirmed | shares compounds with UCH37 inh | Proteasome-bound UCH37, Ub-AMC cleavage fluorescence | inhibition, % at 20 µM | hit rate 27% among 480;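 active means average inhibition over replicates above about 50%, so the earlier screening hit is confirmed, limit read from the data; inactive means the rest, counted as false positives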;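 further: based on cleavage rate fitted by regression over a 30 min kinetic read; 0% = proteasome plus Ub-AMC and 100% = Ub-AMC without proteasome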
# * hit, by the source's call; ? = inconclusive; nt = no result shown. Only some compounds are listed: those with a hit (about 3.4% of all), similar ones and a draw of the others.
SMILES,AHR act,APOBEC3A inh,Arrestin-AP2 inh,UCH37 inh,A3G deaminase,PolyA inh,A3A conf,UDG A3A counter,others
Cc1cc2c(cc1C)[n+](C)cn2CC(O)COCc1ccccc1 (stereo unspecified),-0.2,40.8*,-4.3,3.1,8.4,5.7,25.5,nt,
COc1ccc(/C(=N\O)c2ncc(C(F)(F)F)cc2Cl)cc1,-1.5,-6.2,17.7,nt,-10.1,6.2,nt,nt,
CCOC(=O)C1CCN(S(=O)(=O)c2ccc3c(c2)CC(=O)N3C)CC1,-0.3,51.6*,7.4,2.1,27.8,14.5,54.9*,-4.3,
C=C(C)COc1ccc(-c2[nH]ncc2Oc2ccc(OC)cc2)c(O)c1,15.1,3.5,1.9,3.2,15.7,18.1,nt,nt,
Oc1[nH]c2ccccc2c1N=Nc1nc(Nc2ccccc2)nc(N2CCOCC2)n1,-5.3,44.5*,-13.9,3.4,11.5,5.5,17.2,nt,
Cc1ccc(C)c(-n2sc3ccc(F)cc3c2=O)c1,2.5,0.2,7.8,3.9,55.9*,nt,nt,nt,A3G conf=61.2*;UDG ctr A3G=-3.0
Cc1ccc(CCCOC(=O)C[N+]2(C)CCOCC2)cc1,11.9,42.2*,-9.8,3.6,23.8,2.2,89.1*,4.1,
CC(C)C(NC(=O)c1ccc2c(c1)OCO2)C(=O)N/N=C\c1ccco1 (stereo unspecified),2.7,47.6*,-50.1,nt,13.8,14.2,52.2*,-1.7,
COc1ccc(C=NNC(=O)c2ccc(-c3ccccc3)cc2)cc1COC(C)=O,nt,nt,nt,-8.3,nt,nt,nt,nt,
COc1cc(C=NNC(=O)C(=O)NCc2ccco2)cc(Cl)c1O,nt,nt,nt,9.2,nt,nt,nt,nt,
CC(C)[C@H](NC(=O)Cc1ccccc1)C(=O)OCc1cc(=O)n2c(n1)sc1ccccc12,3.0,42.8*,-4.5,-2.6,7.7,7.4,29.7,nt,
CC(=O)c1ccc(OCCCC(=O)Nc2cc(S(=O)(=O)N3CCCCC3)ccc2C)cc1,nt,40.1*,-7.3,4.1,4.6,nt,9.4,nt,
Cc1ccc(OCC(=O)NN=Cc2cccn2C)c([N+](=O)[O-])c1,nt,nt,nt,2.4,nt,nt,nt,nt,
O=c1oc2ccccc2nc1C=C(O)/C=C\c1ccccc1,nt,nt,nt,5.1,nt,nt,nt,nt,
CCOc1ccc(S(=O)(=O)N2CCN(C)CC2)cc1NC(=O)c1ccccc1F,5.1,1.1,1.9,2.8,2.9,-1.6,nt,nt,
CCOc1ncccc1C(=O)Nc1ccc(OC)c(S(=O)(=O)N2CCOCC2)c1,nt,0.2,-0.1,1.6,-6.4,nt,nt,nt,Arr-AP2 CP1=1.3;GST GSH counter=3.5
Nc1ccc2nc(SCC(=O)Nc3ccc(N4CCOCC4)c(Cl)c3)sc2c1,33.2,41.3*,-10.6,2.9,13.5,5.6,54.8*,-2.4,
CN(C)c1cccc(NC2=CC(=[N+]3CCOCC3)CC(C)(C)C2)c1,8.0,40.7*,18.5,14.1,18.0,0.6,18.2,nt,
O=C(NNC(=S)NC(=O)c1ccccc1)c1cccnc1,3.8,-9.6,5.4,6.6,5.9,19.0,nt,nt,
CNC(=O)c1sccc1-n1cccc1,2.1,-1.1,-1.4,4.0,-2.9,-9.0,nt,nt,
C=CCNC(=S)NN=Cc1ccc(OCc2ccccc2)cc1,nt,nt,nt,0.3,nt,nt,nt,nt,
N=C1/C(=C/c2ccc(Br)o2)C(=O)N=C2SC(CC(=O)N3CCCC3)=NN12,-1.9,43.4*,-11.0,17.3,17.9,-2.2,45.0*,nt,
CCCCn1c2c(c(=N)c3ccccc31)CCC2,4.3,87.7*,-37.3,1.5,22.7,-7.5,41.5*,2.3,
O=c1cc(-c2ccccc2Cl)oc2ccc([N+](=O)[O-])c(O)c12,-0.6,-0.6,4.0,1.9,-3.9,-7.5,nt,nt,
COc1ccc(NC(=O)CCCn2c(=O)[nH]c3ccccc3c2=O)cc1,1.5,-2.7,9.5,2.9,-5.1,1.1,nt,nt,Arr-AP2 CP1=-14.0;GST GSH counter=-6.5
SMILES,AHR act,APOBEC3A inh,Arrestin-AP2 inh,UCH37 inh,A3G deaminase,PolyA inh,A3A conf,UDG A3A counter,others
CC(=O)Nc1ccc(Nc2nc(-c3sc(C)nc3C)cs2)cc1,-3.4,-0.3,-9.4,0.3,1.8,-1.7,nt,nt,
NNc1nc(-c2ccccc2)cc(-c2ccccc2O)n1,12.6,1.3,3.6,7.2,0.0,-17.7,nt,nt,
Cc1ccc(Nc2nc(-c3ccc(S(=O)(=O)N4CCCC4)cc3)cs2)cc1C,0.2,87.4*,7.7,-99.9,-2.5,7.5,-7.2,-0.2,
COc1ccc2c(c1)N(C)/C(=C/c1cccc[n+]1C)S2,2.9,57.2*,-17.9,10.0,21.2,6.3,87.8*,-2.5,
Cc1ccc(C(=O)Nc2cc(Cl)ccc2-n2cncn2)o1,58.3*,41.5*,-10.7,-5.9,-0.6,-2.4,47.9*,3.6,
CCOc1ccccc1NC(=O)Cn1c(=O)c2ccccc2n(CC)c1=O,1.3,2.9,4.6,-1.9,-2.7,-3.1,nt,nt,Arr-AP2 CP1=6.7;GST GSH counter=-5.8
N=C1/C(=C/c2ccco2)C(=O)N=C2SC(CC(=O)N3CCCC3)=NN12,4.8,51.4*,30.6,18.6,27.3,-4.4,42.3*,1.2,
O=C(Nc1ccc(Cl)cc1)Nc1nc(-c2ccccc2O)cs1,-1.0,5.6,-9.7,1.9,1.2,-10.7,nt,nt,
CCCCCC(O)CCc1n[nH]c(=S)n1-c1ccccc1 (stereo unspecified),-0.1,0.2,15.5,-0.9,41.2*,3.6,nt,nt,A3G conf=57.8*;UDG ctr A3G=-2.5
CCN(CC)C(=O)c1ccc(/C=C/c2c[nH]c3ccccc23)[n+](C)c1,12.4,42.1*,-4.7,28.9*,12.8,-2.7,68.4*,3.6,UCH37 reconfirm=33.3
COc1ccc(/C=C(\NC(=O)c2ccccc2)C(=O)OC[C@@H]2CCC[N+]3(C)CCCCC23)cc1OC (stereo partly specified),0.2,66.9*,-19.7,6.0,11.0,6.6,67.2*,3.9,
COc1ccccc1NCCC(=O)OCC(=O)NCc1ccco1,0.5,44.4*,75.2*,-0.7,25.1,7.4,23.8*,1.1,Arr-AP2 CP1=-9.0;GST GSH counter=-3.9
CC(C)(C)OC(=O)N1CC(O)CC1C(=O)OCC(=O)c1ccc(-c2ccccc2)cc1 (stereo unspecified),0.9,82.6*,-20.2,3.7,26.1,-1.4,71.2*,-1.0,

# Source: PubChem
